Assays:
[1] = PKa value was measured; type: physicochemical
[2] = Inhibition of Escherichia coli (K12J53) Dihydopteroate synthase.
How it was run: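 Ammonium sulfate fraction (30–70%) from alumina-disrupted E. coli K12J53 grown on brain-heart infusion agar at 37 °C; it contains both pyrophosphokinase and synthase. Read-out was [14C]dihydropteroate. The 50% inhibitory concentration came from 1/dpm vs. concentration plots, divided by p-aminobenzoate concentration (EII50).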

[3] = test system: Escherichia coli; assay: In vitro inhibition of Escherichia coli (K12J53) growth.

Structure (SMILES) | pKa [1] | EII50 [2] | GII50 [3]
Nc1ccc(S(=O)(=O)Nc2nccs2)cc1 [SULFATHIAZOLE] | 7.23 | 0.9 | –
Nc1ccc(S(=O)(=O)Nc2ncccn2)cc1 | – | 2.56 | –
COc1cc(NS(=O)(=O)c2ccc(N)cc2)nc(OC)n1 [SULFADIMETHOXINE] | 5.98 | 0.85 | –
Cn1ccs/c1=N\S(=O)(=O)c1ccc(N)cc1 | – | 13.4 | > 10000
CN(C)S(=O)(=O)c1ccc(N)cc1 | – | 82 | > 35000
Cc1cc(C)n(C)/c(=N/S(=O)(=O)c2ccc(N)cc2)n1 | – | 26 | 52000
CN(c1ncccn1)S(=O)(=O)c1ccc(N)cc1 | – | 9.2 | 10000
NC(=O)NS(=O)(=O)c1ccc(N)cc1 [SULFACARBAMIDE] | 5.42 | 8.4 | –
Nc1ccc(S(N)(=O)=O)cc1 | – | 25 | –
CNS(=O)(=O)c1ccc(N)cc1 | 10.8 | 32.4 | 60000
Cc1nnc(NS(=O)(=O)c2ccc(N)cc2)s1 [SULFAMETHIZOLE] | 5.22 | 0.4 | –
Cc1cc(C)nc(NS(=O)(=O)c2ccc(N)cc2)n1 [SULFAMETHAZINE] | 7.51 | 1.92 | –
CN(c1ccccn1)S(=O)(=O)c1ccc(N)cc1 | – | 30 | 40000
Cc1cc(C)nc(N(C)S(=O)(=O)c2ccc(N)cc2)n1 | – | 10.8 | –
Cn1cccc/c1=N/S(=O)(=O)c1ccc(N)cc1 | – | 8 | 30000
CC(=O)NS(=O)(=O)c1ccc(N)cc1 [SULFACETAMIDE] | 5.38 | 4.44 | –
N=C(N)NS(=O)(=O)c1ccc(N)cc1 | – | 10.2 | –
Nc1ccc(S(=O)(=O)Nc2ccccn2)cc1 [SULFAPYRIDINE] | 8.56 | 4.2 | –
Cn1cccn/c1=N\S(=O)(=O)c1ccc(N)cc1 | – | 31.2 | > 100000
N#CNS(=O)(=O)c1ccc(N)cc1 | 2.92 | 8 | > 50000
CN(c1nccs1)S(=O)(=O)c1ccc(N)cc1 | – | 35.4 | > 10000
Nc1ccc(S(=O)(=O)NC(=O)c2ccccc2)cc1 [SULFABENZAMIDE] | 4.57 | 5.2 | –

Source: ChEMBL document CHEMBL1121916, “Structure-activity relationships in dihydropteroate synthase inhibition by sulfanilamides. Comparison with the antibacterial activity” (J Med Chem, 1981)
